The subject of experiment [1] is Muscarinic acetylcholine receptor M2 (Cavia porcellus). Put plainly: Palpha towards Muscarinic acetylcholine receptor M2 in guinea pig using [3H]NMS as a radioligand.
Experiment [2] has the same test system. Put plainly: Palpha towards Muscarinic acetylcholine receptor M2 in guinea pig using [3H]-AF-DX 384 as a radioligand.
For experiment [3] the test system is unchanged. In words: Half-maximally reduction towards muscarinic 2 receptor in guinea pig using [3H]-AF-DX 384 as a radioligand.
For experiment [4] the test system is unchanged. In words: Binding affinity towards Muscarinic acetylcholine receptor M2 in guinea pig using [3H]-NMS as a radioligand.
The test system is the same in experiment [5]. Put plainly: Emax dissociation towards Muscarinic acetylcholine receptor M2 in guinea pig using [3H]NMS as a radioligand.
For experiment [6] the test system is unchanged. Put plainly: Half-maximal reduction towards Muscarinic acetylcholine receptor M2 in guinea pig using [3H]NMS as a radioligand.
For experiment [7] the test system is unchanged. In words: Emax dissociation towards Muscarinic acetylcholine receptor M2 in guinea pig using [3H]AF-DX 384 as a radioligand.
Experiment [8] has the same test system. In words: Binding affinity towards Muscarinic acetylcholine receptor M2 in guinea pig using [3H]-AF-DX 384 as a radioligand.
Experiment [9] addresses T1, Muscarinic acetylcholine receptor M2 (Sus scrofa) (UniProt P06199).
T1 sequence (whole entry): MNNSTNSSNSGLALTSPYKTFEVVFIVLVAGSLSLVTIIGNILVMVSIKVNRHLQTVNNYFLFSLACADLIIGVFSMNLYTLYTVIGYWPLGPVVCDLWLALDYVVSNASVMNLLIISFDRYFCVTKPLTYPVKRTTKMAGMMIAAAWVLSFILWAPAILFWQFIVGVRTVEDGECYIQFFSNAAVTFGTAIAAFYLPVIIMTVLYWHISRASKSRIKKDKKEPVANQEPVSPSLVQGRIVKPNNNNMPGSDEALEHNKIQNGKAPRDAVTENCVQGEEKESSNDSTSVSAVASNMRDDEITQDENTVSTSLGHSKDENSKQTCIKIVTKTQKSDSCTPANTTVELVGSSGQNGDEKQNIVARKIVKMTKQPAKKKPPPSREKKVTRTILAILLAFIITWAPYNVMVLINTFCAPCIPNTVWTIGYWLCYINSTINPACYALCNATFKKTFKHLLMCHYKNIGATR
Put plainly: Emax dissociation towards Muscarinic acetylcholine receptor M2 in porcine heart using [3H]NMS as a radioligand. The procedure, abridged:
(§1)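 Dissociation assay at 37 °C on porcine cardiac membranes in Mg/Tris buffer, pH 7.3. Membranes were preincubated 30 min with 0.2 nM [3H]NMS, then dissociation was started with 1 μM atropine ± test compound and tracked for 120 min. Apparent dissociation rate constants k-1 against log concentration were fitted with a four-parameter logistic curve.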

In experiment [10] the target is T1, Muscarinic acetylcholine receptor M2 (Sus scrofa). In words: Palpha towards Muscarinic acetylcholine receptor M2 in porcine heart using [3H]NMS as a radioligand. The procedure, abridged:
(§2)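 Porcine heart membranes with 0.2 nM [3H]NMS at 37 °C in 3 mM MgHPO4 / 50 mM Tris-HCl, pH 7.3, and varying test-compound concentrations. Incubation was 120–360 min to reach equilibrium. Nonspecific binding was taken with 1 μM atropine. Bound label was filtered and counted. Curves were fitted to the ternary complex model of allosteric interaction. Three to four independent experiments.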

The target is the same in experiment [11]. In words: Half-maximal reduction towards Muscarinic acetylcholine receptor M2 in porcine heart using [3H]NMS as a radioligand. The method, boiled down: as §1
Experiment [12] shares this target. Put plainly: Binding affinity towards Muscarinic acetylcholine receptor M2 in porcine heart using [3H]NMS as a radioligand. The procedure, abridged:
as §2

`CCCCCC[N+](C)(C)CCCN1C(=O)c2ccccc2C1=O`: the Palpha in experiment [1] was -1.55; in experiment [2], -1.35. In addition, the pEC0.5,diss in experiment [3] was 4.11; in experiment [6] it was 4.06. Moreover, the results for the pKA in [4] and in [8] were 5.08 and 5.8, respectively. Besides, the figures for the Emax,diss in [5] and in experiment [7] were 100% and 82%, respectively.

Regarding `C[N+](C)(CCCCCC[N+](C)(C)CCCN1C(=O)c2ccccc2C1=O)CCCN1C(=O)CCC1=O`, the results for the Palpha in experiment [1] and in [2] were -0.49 and -1.56, respectively. In addition, the pEC0.5,diss in experiment [3] was determined as 3.67; in experiment [6], 4.82. In addition, the pKA in [4] is 5.24; in [8] it was 5.93. Moreover, the results for the Emax,diss in experiment [5] and in experiment [7] were 100% and 68%, respectively.

`C[N+](C)(C)CCCN1C(=O)c2ccccc2C1=O`: the results for the Palpha in [1] and in [2] were -1.21 and less than -2, respectively. The pEC0.5,diss stood at 3 in experiment [3] and 3.21 in experiment [6]. Moreover, the pKA worked out at 3.95 in experiment [4] and 4.51 in experiment [8]. Moreover, the Emax,diss in [5] turned out to be 100%; in [7], 25%.

Compound `CCCN(CCCN1C(=O)CCC1=O)CC1CCCCN1CCNC(=O)N1c2ccccc2C(=O)Nc2cccnc21` (stereo not given) registered an Emax,diss in [9] of 76%. In experiment [10], this compound came in with a Palpha of -1.8. This compound came in with a pEC0.5,diss in experiment [11] of 4.95. This compound showed a pKA in experiment [12] of 8.01.

`CCCN(CCCCCCN1C(=O)c2ccccc2C1=O)CC1CCCCN1CCNC(=O)N1c2ccccc2C(=O)Nc2cccnc21` (stereo not given) displayed an Emax,diss in [9] of 100%. The compound further had a Palpha in [10] of 0.05. For the same compound, in experiment [11], the pEC0.5,diss was determined as 6.75. The compound further registered a pKA in experiment [12] of 6.71.

In turn, `CCCN(CCC)CC1CCCCN1CCNC(=O)N1c2ccccc2C(=O)Nc2cccnc21` (stereo not given) registered an Emax,diss in experiment [9] of 100%. Besides, the Palpha in [10] is less than -2. This compound also returned a pEC0.5,diss in experiment [11] of 4.65. The same compound yielded a pKA in [12] of 8.14.

For the compound `CC[N+](C)(C)CCCN1C(=O)c2ccccc2C1=O`, the Palpha in [1] was -1.03; in [2], less than -2. The figures for the pEC0.5,diss in experiment [3] and in [6] were 3.33 and 3.35, respectively. Besides, the pKA in [4] amounted to 4.12; in experiment [8], 4.44. Further, the Emax,diss in experiment [5] amounted to 100%; in experiment [7] it was 34%.

For `CCCN(CCCN1C(=O)c2ccccc2C1=O)CC1CCCCN1CCNC(=O)N1c2ccccc2C(=O)Nc2cccnc21` (stereo not given), the Emax,diss in [9] is 100%. For the same compound, in experiment [10], the Palpha came out at 1.07. The same compound returned a pEC0.5,diss in [11] of 6.87. The same compound returned a pKA in experiment [12] of 5.89.

With `CCC[N+](C)(C)CCCN1C(=O)c2ccccc2C1=O`, the Palpha in experiment [1] was -0.78; in experiment [2], less than -2. Moreover, the pEC0.5,diss was determined as 2.98 in experiment [3] and 3.76 in experiment [6]. Besides, the results for the pKA in experiment [4] and in [8] were 3.55 and 4.1, respectively. The Emax,diss in [5] worked out at 90%; in [7], 73%.

The compound `CCCN(CCCCCC[N+](C)(C)CCCN1C(=O)c2ccccc2C1=O)CC1CCCCN1CCNC(=O)N1c2ccccc2C(=O)Nc2cccnc21` (stereo not given) returned an Emax,diss in [9] of 100%. In experiment [10], this compound gave a Palpha of -0.58. Moreover, in experiment [11], the pEC0.5,diss amounted to 6.78. Besides, in [12], the pKA was determined as 6.83.
